# Test results: ChEMBL document CHEMBL1629616 (Antimicrob Agents Chemother, 2009); call rule not given here
# Experiments:
# [1] = molecular target: T1, CYP1A2 (Homo sapiens, UniProt P05177); assay: Inhibition of CYP1A2 in human liver microsomes assessed as phenacetin O-deethylation at 100 uM after 30 mins; assay type: ADME, Microsome; conditions: probe phenacetin (O-deethylation)
# T1 sequence (P05177 whole entry): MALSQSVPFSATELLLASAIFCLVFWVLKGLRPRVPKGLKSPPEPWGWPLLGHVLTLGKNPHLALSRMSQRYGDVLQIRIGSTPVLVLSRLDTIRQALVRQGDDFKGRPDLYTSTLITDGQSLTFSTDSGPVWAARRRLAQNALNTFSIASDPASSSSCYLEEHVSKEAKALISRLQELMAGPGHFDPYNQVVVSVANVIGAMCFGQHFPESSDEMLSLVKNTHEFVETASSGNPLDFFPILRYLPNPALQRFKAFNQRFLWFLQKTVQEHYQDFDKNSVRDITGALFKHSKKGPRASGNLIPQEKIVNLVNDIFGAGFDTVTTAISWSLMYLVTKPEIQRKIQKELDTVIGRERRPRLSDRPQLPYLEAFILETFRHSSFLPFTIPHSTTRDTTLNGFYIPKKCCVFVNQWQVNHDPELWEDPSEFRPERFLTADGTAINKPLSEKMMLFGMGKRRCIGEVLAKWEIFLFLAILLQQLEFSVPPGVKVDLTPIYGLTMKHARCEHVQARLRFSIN
# [2] = molecular target: T2, CYP2A6 (Homo sapiens, UniProt P11509); assay: Inhibition of CYP2A6 in human liver microsomes assessed as coumarin 7-hydroxylation at 100 uM after 15 mins; assay type: ADME, Microsome; conditions: probe coumarin (7-hydroxylation)
# T2 sequence (P11509 whole entry): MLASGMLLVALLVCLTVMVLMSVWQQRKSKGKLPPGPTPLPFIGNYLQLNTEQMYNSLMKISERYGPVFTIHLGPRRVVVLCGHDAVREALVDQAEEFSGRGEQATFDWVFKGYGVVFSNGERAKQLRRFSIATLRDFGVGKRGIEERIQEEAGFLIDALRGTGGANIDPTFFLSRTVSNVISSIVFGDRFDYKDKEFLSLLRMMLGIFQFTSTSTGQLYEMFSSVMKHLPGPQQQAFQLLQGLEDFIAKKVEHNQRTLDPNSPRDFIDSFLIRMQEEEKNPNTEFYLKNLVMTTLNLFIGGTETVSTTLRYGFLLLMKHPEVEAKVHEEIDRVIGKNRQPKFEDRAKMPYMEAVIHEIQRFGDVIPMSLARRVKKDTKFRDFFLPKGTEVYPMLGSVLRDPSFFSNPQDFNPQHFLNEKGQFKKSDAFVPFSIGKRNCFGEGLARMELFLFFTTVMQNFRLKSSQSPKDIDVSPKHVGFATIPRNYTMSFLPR
# [3] = molecular target: T3, CYP2C8 (Homo sapiens, UniProt P10632); assay: Inhibition of CYP2C8 in human liver microsomes assessed as amodiquine N-deethylation at 100 uM after 15 mins; assay type: ADME, Microsome; conditions: probe amodiquine (N-deethylation)
# T3 sequence (P10632 whole entry): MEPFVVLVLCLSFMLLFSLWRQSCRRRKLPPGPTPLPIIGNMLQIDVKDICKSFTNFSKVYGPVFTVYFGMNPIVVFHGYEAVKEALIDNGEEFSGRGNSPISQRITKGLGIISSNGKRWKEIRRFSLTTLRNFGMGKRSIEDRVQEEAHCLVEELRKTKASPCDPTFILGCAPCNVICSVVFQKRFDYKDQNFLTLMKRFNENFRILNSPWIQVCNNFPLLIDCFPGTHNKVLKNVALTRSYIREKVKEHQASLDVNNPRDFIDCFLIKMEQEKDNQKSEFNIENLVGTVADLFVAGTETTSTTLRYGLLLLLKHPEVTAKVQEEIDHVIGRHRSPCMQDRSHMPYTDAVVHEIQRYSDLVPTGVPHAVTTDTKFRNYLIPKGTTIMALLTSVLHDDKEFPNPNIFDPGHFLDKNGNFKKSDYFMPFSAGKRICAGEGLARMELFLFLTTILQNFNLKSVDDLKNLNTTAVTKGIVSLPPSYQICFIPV
# [4] = molecular target: CYP2D6 (Homo sapiens, UniProt P10635); assay: Inhibition of CYP2D6 in human liver microsomes assessed as dextromethorphan O-demethylation at 100 uM after 30 mins; assay type: ADME, Microsome; conditions: probe dextromethorphan (O-demethylation)
# Sequence of CYP2D6 (P10635 whole entry): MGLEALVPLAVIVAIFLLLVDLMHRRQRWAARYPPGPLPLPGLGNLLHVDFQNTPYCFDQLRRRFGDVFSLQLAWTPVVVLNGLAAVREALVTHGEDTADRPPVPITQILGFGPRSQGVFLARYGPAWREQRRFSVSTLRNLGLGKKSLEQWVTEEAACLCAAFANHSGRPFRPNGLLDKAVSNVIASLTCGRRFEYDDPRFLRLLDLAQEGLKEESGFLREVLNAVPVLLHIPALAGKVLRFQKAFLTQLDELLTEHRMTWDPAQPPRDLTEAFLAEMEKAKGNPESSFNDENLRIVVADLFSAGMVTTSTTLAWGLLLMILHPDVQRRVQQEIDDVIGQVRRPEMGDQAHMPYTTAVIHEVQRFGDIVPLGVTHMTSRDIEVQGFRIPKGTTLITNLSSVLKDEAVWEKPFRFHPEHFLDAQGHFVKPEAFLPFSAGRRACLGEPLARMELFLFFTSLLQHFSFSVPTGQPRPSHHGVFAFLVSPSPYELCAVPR
# [5] = molecular target: T4, Cytochrome P450 2B6 (Homo sapiens, UniProt P20813); assay: Inhibition of CYP2B6 in human liver microsomes assessed as 8-hydroxyefavirenz 14-hydroxylation after 10 mins; assay type: ADME, Microsome
# T4 sequence (P20813 whole entry): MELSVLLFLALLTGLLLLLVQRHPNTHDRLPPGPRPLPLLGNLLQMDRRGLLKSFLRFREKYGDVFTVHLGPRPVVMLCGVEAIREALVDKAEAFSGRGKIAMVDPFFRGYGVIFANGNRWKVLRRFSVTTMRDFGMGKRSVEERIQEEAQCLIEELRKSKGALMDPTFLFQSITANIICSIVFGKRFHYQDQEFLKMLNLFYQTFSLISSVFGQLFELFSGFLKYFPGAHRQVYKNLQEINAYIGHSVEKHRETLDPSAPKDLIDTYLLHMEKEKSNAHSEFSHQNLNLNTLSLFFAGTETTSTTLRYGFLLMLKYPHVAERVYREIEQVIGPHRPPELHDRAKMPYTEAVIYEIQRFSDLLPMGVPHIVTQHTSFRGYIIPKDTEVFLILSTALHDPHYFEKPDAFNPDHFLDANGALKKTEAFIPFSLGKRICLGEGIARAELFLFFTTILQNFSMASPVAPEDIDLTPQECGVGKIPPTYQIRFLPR
# [6] = molecular target: T4, Cytochrome P450 2B6; assay: Inhibition of CYP2B6 in human liver microsomes using efavirenz as probe after 10 mins; assay type: ADME, Microsome
# In short: (§1)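 Ethyl acetate extraction under alkaline pH; 8-hydroxyefavirenz measured by HPLC-UV at 245 nm with ritonavir internal standard. IC50 from log concentration versus percent activity remaining.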
# [7] = molecular target: T4, Cytochrome P450 2B6; assay: Inhibition of CYP2B6 in human liver microsomes using 8-hydroxyefavirenz as probe after 10 mins; assay type: ADME, Microsome
# [8] = molecular target: T4, Cytochrome P450 2B6; assay: Inhibition of CYP2B6 in human liver microsomes at 10 uM preincubated for 5 to 30 mins; assay type: ADME, Microsome
# In short: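 Efavirenz (final 100 μM) then added and incubated 10 min with cofactors. Activity compared with 0-min controls lacking inhibitor and NADPH.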
# [9] = molecular target: T4, Cytochrome P450 2B6; assay: Inhibition of CYP2B6 in human liver microsomes assessed as efavirenz 8-hydroxylation at 10 uM after 60 mins; assay type: ADME, Microsome; conditions: 1 h
# [10] = molecular target: T4, Cytochrome P450 2B6; assay: Inhibition of CYP2B6 in human liver microsomes assessed as metabolite formation at 10 uM preincubated for 60 mins; assay type: ADME, Microsome
# [11] = molecular target: T4, Cytochrome P450 2B6; assay: Inhibition of human CYP2B6 expressed in baculovirus assessed as voriconazole N-oxide formation; assay type: ADME
# [12] = molecular target: T4, Cytochrome P450 2B6; assay: Inhibition of CYP2B6 in human liver microsomes assessed as efavirenz 8-hydroxylation after 10 mins by Dixon plot analysis; assay type: ADME, Microsome
# In short: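 8-Hydroxyefavirenz measured by HPLC-UV. Ki from nonlinear regression to competitive, noncompetitive and uncompetitive models, chosen using Dixon plots.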
# [13] = molecular target: T4, Cytochrome P450 2B6; assay: Inhibition of CYP2B6 in human liver microsomes assessed as bupropion 4-hydroxylation after 15 mins by Dixon plot analysis; assay type: ADME, Microsome
# [14] = molecular target: T4, Cytochrome P450 2B6; assay: Inhibition of CYP2B6 in human liver microsomes assessed as efavirenz 8-hydroxylation after 10 mins; assay type: ADME, Microsome; in short: as §1
# [15] = molecular target: CYP3A (Homo sapiens, UniProt P08684+P20815+P24462+Q9HB55); assay: Inhibition of CYP3A in human liver microsomes assessed as midazolam 1'- hydroxylation after 5 mins; assay type: ADME, Microsome; conditions: probe midazolam (1'-hydroxylation)
# In short: (§2)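 1′-Hydroxymidazolam measured by HPLC-UV at 230 nm with desmethyldiazepam internal standard. IC50 from log concentration versus percent activity remaining.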
# [16] = Inhibition of CYP3A using felodipine as probe; assay type: ADME
# [17] = Inhibition of CYP3A using nifedipine as probe; assay type: ADME
# [18] = Inhibition of CYP3A using testosterone as probe; assay type: ADME
# [19] = Inhibition of CYP3A using midazolam as probe; assay type: ADME; in short: as §2
# [20] = molecular target: T4, Cytochrome P450 2B6; assay: Inhibition of CYP2B6 in human liver microsomes using bupropion as probe after 15 mins
# [21] = molecular target: T4, Cytochrome P450 2B6; assay: Inhibition of CYP2B6 in human liver microsomes assessed as bupropion 4-hydroxylation after 15 mins
smiles,measurement,setting,value
C[C@@H](c1ncncc1F)[C@](O)(Cn1cncn1)c1ccc(F)cc1F [VORICONAZOLE],"inhibition at 0.5 h, 100 µM",[1],< 25%
same,"inhibition at 0.25 h, 100 µM",[2],< 25%
same,"inhibition at 0.25 h, 100 µM",[3],< 25%
same,"inhibition at 0.5 h, 100 µM",[4],< 25%
same,IC50,[5],0.79 µM
same,IC50,[6],1.71 µM
same,IC50,[7],0.79 µM
same,inhibition (INH),[8],Not Active
same,inhibition (INH),[9],Not Active
same,inhibition (INH),[10],Active
same,IC50,[11],12.2 µM
same,Ki,[12],0.4 µM
same,Ki,[13],0.34 µM
same,IC50,[14],1.71 µM
same,IC50 at 5 min,[15],2.9 µM
same,IC50,[16],50 µM
same,IC50,[17],10.5 µM
same,IC50,[18],54 µM
same,IC50,[19],10.5 µM
same,IC50,[20],1.19 µM
same,IC50,[21],1.19 µM
